Measured values as given in ChEMBL document CHEMBL3352122, “Design, synthesis and evaluation of 2-aminothiazole derivatives as sphingosine kinase inhibitors” (Bioorg Med Chem, 2014).
Calls of active or inactive are those of the source. The rule behind the calls is not given here.

target: T1, Sphingosine kinase 2 (Homo sapiens, UniProt Q9NRA0); assay: Inhibition of human recombinant Sphk2 after 60 mins by ADP2 fluorescence intensity assay; settings: not given
T1 sequence (Q9NRA0 whole entry): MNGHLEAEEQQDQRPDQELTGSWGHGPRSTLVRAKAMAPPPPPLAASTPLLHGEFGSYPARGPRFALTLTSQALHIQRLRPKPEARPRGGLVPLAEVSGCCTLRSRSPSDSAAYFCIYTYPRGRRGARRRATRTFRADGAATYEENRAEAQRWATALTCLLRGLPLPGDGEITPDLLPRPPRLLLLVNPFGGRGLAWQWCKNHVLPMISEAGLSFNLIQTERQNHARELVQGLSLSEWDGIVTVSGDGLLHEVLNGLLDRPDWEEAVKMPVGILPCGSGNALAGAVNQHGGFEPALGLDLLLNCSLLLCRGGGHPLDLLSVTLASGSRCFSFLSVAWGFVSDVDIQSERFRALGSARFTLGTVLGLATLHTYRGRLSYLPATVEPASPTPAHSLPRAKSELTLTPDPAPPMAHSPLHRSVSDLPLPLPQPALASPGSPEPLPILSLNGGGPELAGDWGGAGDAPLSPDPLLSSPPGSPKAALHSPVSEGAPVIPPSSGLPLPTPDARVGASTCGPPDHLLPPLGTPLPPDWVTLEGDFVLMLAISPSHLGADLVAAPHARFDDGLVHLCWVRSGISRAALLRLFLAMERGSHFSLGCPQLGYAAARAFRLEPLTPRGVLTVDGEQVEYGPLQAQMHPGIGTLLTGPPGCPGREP
Procedure, shortened: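 Recombinant human SphK2 pre-incubated 15 min at RT with inhibitor at eight increasing concentrations, then reacted with D-erythro-sphingosine and ATP for 60 min at RT, keeping substrate conversion at 10–15% within the linear range. […] IC50 was derived from the concentration–inhibition data.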

SMILES | IC50
Cc1csc(Nc2nc(-c3nccs3)cs2)n1 | 6.5 µM

tested on: not listed separately; assay: Cytotoxicity against human U937 cells at 30 uM after 24 hrs by LDH release assay; format: cell-based; settings: u-937, 24 h
Procedure, shortened: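 U937 cells seeded at 1.5 × 10⁴ cells/well, then exposed 24 h to increasing compound concentrations or DMSO vehicle. After centrifugation (250 × g, 4 min), LDH in the supernatant was measured as loss of membrane integrity. Detergent-induced maximum release was set to 100%. Three experiments, mean ± SE.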

SMILES | Activity
Cc1csc(Nc2nc(-c3nccs3)cs2)n1 | 0.69%

target: T2, Sphingosine kinase 2 (Homo sapiens) (UniProt Q9NRA0); assay: Inhibition of human recombinant Sphk2 at 10 uM after 60 mins by ADP2 fluorescence intensity assay; settings: not given
T2 sequence (whole entry): T1 sequence (Q9NRA0 whole entry)
Procedure, shortened: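 Human recombinant SphK2 (stock 0.5 mg/mL in Tris-HCl pH 8.0/imidazole/DTT/glycerol) pre-incubated 15 min at RT with compound at 10 µM or DMSO. Reaction with D-erythro-sphingosine and ATP ran 60 min at RT at 10–15% substrate conversion. ADP was read by Transcreener ADP² FI competitive fluorescence against an ATP/ADP standard curve. % inhibition vs DMSO given as mean ± SEM of five independent experiments, one-sample t-test.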

SMILES | inhibition
Oc1ccc(Nc2nc(-c3ccc(Cl)cc3)cs2)cc1 | 15.5%
COc1cc(Nc2nc(-c3ccc(Cl)cc3)cs2)cc(OC)c1OC | inactive
Oc1ccccc1Nc1nc(-c2ccc(Cl)cc2)cs1 | inactive
COc1cc(Nc2nc(C34CC5CC(CC(C5)C3)C4)cs2)cc(OC)c1OC | 20.8%
Clc1ccc(-c2csc(Nc3ccc4c(c3)OCO4)n2)cc1 | inactive
c1cc2c(cc1Nc1nc(C34CC5CC(CC(C5)C3)C4)cs1)OCO2 | 41.3%
Cc1csc(Nc2nc(-c3ccc(Cl)cc3)c(C)s2)n1 | 19.2%
COc1ccccc1Nc1nc(C23CC4CC(CC(C4)C2)C3)cs1 | 19%
Clc1ccc(-c2csc(Nc3ccc4c(c3)OCCO4)n2)cc1 | inactive
FC(F)(F)Oc1ccc(Nc2nc(-c3ccc(Cl)cc3)cs2)cc1 | inactive
COc1ccccc1Nc1nc(C23CC4CC(CC(C4)C2)C3)c(C)s1 | 41.6%
COc1cc(/C=C/C(=O)Nc2nccs2)cc(OC)c1OC | 26.6%
COc1cc(Nc2nc(-c3ccc(Cl)cc3)c(C)s2)cc(OC)c1OC | inactive
Cc1csc(Nc2nc(C34CC5CC(CC(C5)C3)C4)c(C)s2)n1 | 20.9%
c1cc2c(cc1Nc1nc(C34CC5CC(CC(C5)C3)C4)cs1)OCCO2 | 31.7%
Oc1cccc(Nc2nc(-c3ccc(Cl)cc3)cs2)c1 | inactive
COc1ccc(Nc2nc(-c3ccc(Cl)cc3)cs2)cc1OC | inactive
Oc1ccc(Nc2nc(-c3nccs3)cs2)cc1 | inactive
CC(C)c1ccc(Nc2nc(-c3ccc(Cl)cc3)cs2)cc1 | inactive
OCc1ccc(Nc2nc(-c3ccc(Cl)cc3)cs2)cc1 | inactive
Cc1csc(Nc2nc(-c3nccs3)cs2)n1 | 50%

SMILES | inhibition
CSc1ccc(Nc2nc(-c3ccc(Cl)cc3)c(C)s2)cc1 | inactive
COc1ccc(/C=C/C(=O)Nc2nc(-c3ccc(Cl)cc3)cs2)cc1OC | 31.7%
COc1cc(Nc2nc(C34CC5CC(CC(C5)C3)C4)c(C)s2)cc(OC)c1OC | 21.5%
CSc1ccc(Nc2nc(C34CC5CC(CC(C5)C3)C4)cs2)cc1 | 18.6%
CN(C)c1ccc(Nc2nc(C34CC5CC(CC(C5)C3)C4)cs2)cc1 | inactive
COc1ccc(Nc2nc(-c3ccc(Cl)cc3)c(C)s2)cc1 | inactive
CN(C)c1ccc(Nc2nc(-c3ccc(Cl)cc3)cs2)cc1 | inactive
COc1ccc(Nc2nc(C34CC5CC(CC(C5)C3)C4)cs2)cc1 | inactive
COc1ccc(/C=C/C(=O)Nc2nccs2)cc1OC | 26.5%
COc1cc(/C=C/C(=O)Nc2nc(-c3ccc(Cl)cc3)cs2)cc(OC)c1OC | 32%
Cc1cc(CS(=O)(=O)c2ccccc2)cc(OCc2ccc(CN3CCC[C@@H]3CO)cc2)c1 | 14.7%
FC(F)(F)c1ccc(Nc2nc(-c3ccc(Cl)cc3)cs2)cc1 | inactive
CSc1ccc(Nc2nc(C34CC5CC(CC(C5)C3)C4)c(C)s2)cc1 | inactive
COc1ccc(Nc2nc(-c3ccc(Cl)cc3)cs2)cc1 | inactive
COc1ccccc1Nc1nc(-c2ccc(Cl)cc2)cs1 | inactive
FC(F)(F)c1cc(Nc2nc(-c3ccc(Cl)cc3)cs2)cc(C(F)(F)F)c1 | inactive
COc1ccc(Nc2nc(C34CC5CC(CC(C5)C3)C4)cs2)cc1OC | inactive
CSc1ccc(Nc2nc(-c3ccc(Cl)cc3)cs2)cc1 | inactive
CC(C)c1ccc(Nc2nc(C34CC5CC(CC(C5)C3)C4)cs2)cc1 | inactive
Oc1ccc(Nc2nc(-c3ccc(Br)cc3)cs2)cc1 | 10.3%
Cc1sc(Nc2ccc(O)cc2)nc1-c1ccc(Cl)cc1 | inactive
